Compounds with a hit are over-represented: about 2.3% of the library has one in this group of screens.
TRPC6 activator: mouse TRPC6 channel activation | B-score at 10 µM | 0.13% of 310,000 active | HEK293-TRPC6 membrane potential dye fluorescence; hits give high values;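 active = B-score of the integrated fluorescence ratio above library mean plus 3 SD, and starting fluorescence ratio within library mean plus 5 SD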;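 also: higher score means more depolarization so channel activation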
TRPC4 agonist: opens the mouse TRPC4 cation channel. Q9QUQ5. HEK293 TRPC4beta/mu-opioid, Fluo4 calcium fluorescence; hits give high values. B-score at 10 µM. 0.49% of 310,000 active. AID 2237;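 active = B-score above 5 SD of library B-scores, and initial fluorescence ratio not above library mean plus 5 SD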;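 also: positive B-score marks a calcium rise read as TRPC4 activation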
Target sequence (Q9QUQ5 whole entry, looked up): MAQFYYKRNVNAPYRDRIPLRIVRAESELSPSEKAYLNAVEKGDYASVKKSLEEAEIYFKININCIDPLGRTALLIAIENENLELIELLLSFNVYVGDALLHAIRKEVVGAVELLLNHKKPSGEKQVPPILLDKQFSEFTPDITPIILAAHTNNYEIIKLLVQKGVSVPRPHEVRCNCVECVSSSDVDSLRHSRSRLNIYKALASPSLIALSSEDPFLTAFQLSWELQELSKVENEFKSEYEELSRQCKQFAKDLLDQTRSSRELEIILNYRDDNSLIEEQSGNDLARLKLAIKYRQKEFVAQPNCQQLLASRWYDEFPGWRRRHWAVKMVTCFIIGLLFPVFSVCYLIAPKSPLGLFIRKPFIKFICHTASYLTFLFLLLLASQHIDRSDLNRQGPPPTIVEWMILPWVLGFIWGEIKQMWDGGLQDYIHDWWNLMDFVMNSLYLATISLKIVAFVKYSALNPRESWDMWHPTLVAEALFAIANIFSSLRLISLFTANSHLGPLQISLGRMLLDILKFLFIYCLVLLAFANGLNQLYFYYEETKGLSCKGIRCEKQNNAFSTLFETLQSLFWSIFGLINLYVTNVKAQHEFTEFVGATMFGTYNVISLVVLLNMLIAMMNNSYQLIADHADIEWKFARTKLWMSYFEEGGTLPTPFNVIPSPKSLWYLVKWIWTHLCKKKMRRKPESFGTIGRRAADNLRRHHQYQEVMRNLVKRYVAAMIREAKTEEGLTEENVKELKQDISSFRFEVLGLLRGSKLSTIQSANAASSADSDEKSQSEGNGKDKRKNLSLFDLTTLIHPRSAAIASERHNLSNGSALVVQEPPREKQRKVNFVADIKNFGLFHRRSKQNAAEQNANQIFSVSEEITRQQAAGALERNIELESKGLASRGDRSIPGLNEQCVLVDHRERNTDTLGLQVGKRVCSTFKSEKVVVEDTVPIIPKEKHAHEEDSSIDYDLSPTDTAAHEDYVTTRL
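System: HEK293 cells stably co-expressing mouse TRPC4beta and mu-opioid receptor; Schedule: Fluo4 dye loading 45 min at room temperature, 110 s recording; Detection: Fluo4 fluorescence, kinetic; Evaluation: B-scored integrated calcium fluorescence ratio; Controls: buffer (low) and maximal DAMGO (high).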
TRPC4 inh: inhibitors of mouse TRPC4 channel | Q9QUQ5 | HEK293 TRPC4beta/mu-opioid, DAMGO-evoked Fluo4 calcium flux; hits give low values | B-score at 10 µM | 0.39% of 300,000 active | AID 2247;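 active = B-score over 3 SD under the library average, no early fluorescence shift, positive overall ratio signal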
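Assay system – HEK293 line stably carrying TRPC4beta and mu-opioid receptor · Doses – single dose · Detection – Fluo4 calcium-dye fluorescence, kinetic read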
TRPC4 potent: allosteric potentiators of mouse TRPC4 channel; B-score at 10 µM; HEK293 TRPC4beta/mu-opioid, DAMGO EC20, Fluo-4 Ca2+ flux; hits give high values; 0.42% of 310,000 active; AID 2227; Q9QUQ5;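 active = B-score of calcium response area above 5 SD of library B-scores, with initial fluorescence ratio within 5 SD of library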;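 also: B-score of integrated fluorescence ratio over time as area under calcium response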
TRPC6 inh: mouse TRPC6 channel inhibition | B-score at 10 µM | Q61143 | HEK293-TRPC6, membrane potential dye, ACh-evoked depolarization; hits give low values | 1.1% of 310,000 active;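 active = B-score under library mean minus 3 SD, initial fluorescence not abnormally high, positive integrated signal ratio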;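 also: B-score derived from integrated fluorescence ratio over the kinetic read; more negative B-score means stronger inhibition of depolarization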
TRPC4 sel inh 2: second check of whether TRPC6 inhibitors also affect mouse TRPC4; inhibition, % at 10 µM; shares compounds with TRPC6 inh; HEK293 TRPC4/MOR, membrane potential dye fluorescence; channel activated by saturating DAMGO dose; 42% of 920 active;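 active = compounds whose fluorescence signal differed from control wells by over 3 SD, either direction, in both duplicate plates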
TRPC4 spec: mouse TRPC4 off-target activity of TRPC6 inhibitors; AID 2777; activity change, negative = inhibition, % at 10 µM; shares compounds with TRPC6 inh; HEK293 TRPC4/mu-opioid, membrane potential fluorescence; 61% of 920 active;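 active = rise or fall in signal beyond 3 SD of buffer-only wells in both replicate plates, either sign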;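 also: integrated kinetic ratio of fluorescence range over baseline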
HEK293 MPD ctr 2-1: second check of TRPC6 inhibitor effects in parental HEK293 cells | shares compounds with TRPC6 inh | parental HEK293 membrane potential dye fluorescence; maximal acetylcholine challenge after compound addition | signal change vs control, % at 10 µM | 31% of 920 active | AID 2779;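 active = membrane potential signal moving either way by over 3 SD of the maximum-effect control, in both duplicate plates, meaning non-specific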
HEK293 MPD ctr-1: checks TRPC6 inhibitor effects in parental HEK293 cells; shares compounds with TRPC6 inh; parental HEK293 membrane potential dye fluorescence; membrane potential signal change, % at 10 µM; 60% of 920 active; AID 2780;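 active = membrane potential signal shifting up or down by more than 3 SD of buffer-only wells, on both duplicate plates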
HEK293 MPD ctr-2: counter-screen for TRPC6 modulators: effect in parental HEK293 cells | shares compounds with TRPC6 inh | membrane potential dye fluorescence | membrane potential signal change, % at 10 µM | 51% of 2,400 active | AID 488924;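 active = membrane potential signal moves up or down beyond 5 SD from buffer-only wells, on both duplicate plates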
HEK293 MPD ctr 2-2: parental HEK293 nonspecific activity of TRPC6 modulators, second screen | shares compounds with TRPC6 inh | membrane potential dye fluorescence; after compound, maximal acetylcholine stimulation | inhibition, % at 10 µM | 14% of 2,400 active | AID 488926;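 active = membrane potential signal drops by more than 5 SD from the mean control signal, in both duplicate plates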;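 also: plate controls were acetylcholine ECmax control wells for no effect and buffer only wells for full effect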
TRPC4/MOR mod: mouse TRPC4 off-target activity of TRPC6 modulators; 69% of 2,400 active; HEK293 TRPC4/mu-opioid, membrane potential fluorescence; shares compounds with TRPC6 inh; percent change from control (negative = decrease, positive = increase), % at 10 µM;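 active = membrane potential signal moved up or down beyond 5 SD of buffer control wells, in both duplicate plates, actives on both sides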;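 also: plate controls were assay buffer wells for no effect and DAMGO maximal-effect wells for full effect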
TRPC4 ctr inh 2: mouse TRPC4 off-target activity of TRPC6 modulators, second screen. inhibition, % at 10 µM. 55% of 2,400 active. HEK293 TRPC4/mu-opioid, membrane potential dye fluorescence; stimulated with maximal-effect DAMGO. AID 488928. shares compounds with TRPC6 inh;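 active = drop in membrane potential signal beyond 5 SD of the control wells in both duplicate plates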;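 also: TRPC4 counter screen for TRPC6 hits run under conditions tuned for TRPC6 not TRPC4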
TRPC6 block conf: confirmation of mouse TRPC6 inhibitors. shares compounds with TRPC6 inh. HEK293-TRPC6, membrane potential dye, ACh-evoked depolarization. inhibition, % at 10 µM. 43% of 3,300 active. AID 488960;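 active = fluorescence ratio falls more than 5 SD below the full-stimulation control mean, in both duplicate runs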;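 also: integrated fluorescence ratio of peak minus minimum over baseline after agonist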
TRPC6 act conf: mouse TRPC6 activator confirmation. shares compounds with TRPC6 inh. HEK293-TRPC6 membrane potential dye fluorescence, FDSS. activation, % at 10 µM. 11% of 2,800 active. AID 488961;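 active = ratio signal rise beyond 5 SD above unstimulated control wells' mean, seen in both duplicate runs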;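 also: plate controls were buffer EC0 wells for no effect and acetylcholine ECmax response for full effect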
* marks the source's active call; other numbers are inactive results.

For CC1CCN(C(=O)Cn2nnc(-c3ccc(C(C)C)cc3)n2)CC1 the results were TRPC6 activator inactive, TRPC4 agonist inactive, TRPC4 inh inactive, TRPC4 potent inactive and TRPC6 inh inactive.
COc1ccc(S(=O)(=O)Nc2ccc(N3CCOCC3)nc2)cc1 was read as TRPC6 activator inactive, TRPC4 agonist inactive, TRPC4 inh inactive, TRPC4 potent inactive, TRPC6 inh -5*, HEK293 MPD ctr-2 inactive, HEK293 MPD ctr 2-2 inactive, TRPC4/MOR mod inactive, TRPC4 ctr inh 2 inactive, TRPC6 block conf inactive and TRPC6 act conf inactive.
COc1cccc(NC(=O)c2cc(-c3ccc(OC)cc3OC)nc3ccccc23)c1 was read as TRPC6 activator inactive, TRPC4 agonist inactive, TRPC4 inh inactive, TRPC4 potent inactive, TRPC6 inh -5.1*, HEK293 MPD ctr-2 active, HEK293 MPD ctr 2-2 73%*, TRPC4/MOR mod -94%*, TRPC4 ctr inh 2 66%*, TRPC6 block conf 54%* and TRPC6 act conf inactive.
OC(COCc1ccccc1F)CN1CCCCC1 (centres undefined) was read as TRPC6 activator inactive, TRPC4 agonist inactive, TRPC4 inh inactive, TRPC4 potent inactive and TRPC6 inh inactive.
C#CCn1cc(/C=N/Nc2nc3ccccc3[nH]2)c2ccccc21 was read as TRPC6 activator inactive, TRPC4 agonist inactive, TRPC4 inh inactive, TRPC4 potent inactive, TRPC6 inh -7.8*, HEK293 MPD ctr-2 -190%*, HEK293 MPD ctr 2-2 80%*, TRPC4/MOR mod -40%*, TRPC4 ctr inh 2 91%*, TRPC6 block conf 74%* and TRPC6 act conf inactive.
For Cc1cccc(NC2=C(NCCO)C(=O)c3ccccc3C2=O)c1 the results were TRPC6 activator inactive, TRPC4 agonist inactive, TRPC4 inh inactive, TRPC4 potent inactive, TRPC6 inh -11*, HEK293 MPD ctr-2 -252%*, HEK293 MPD ctr 2-2 inactive, TRPC4/MOR mod -50%*, TRPC4 ctr inh 2 66%*, TRPC6 block conf 52%* and TRPC6 act conf inactive.
CCOc1ccc(C(C(=O)NCC2CCCO2)N(Cc2ccccc2)C(=O)c2snc(C(N)=O)c2N)cc1 (centres undefined) was read as TRPC6 activator inactive, TRPC4 agonist inactive, TRPC4 inh inactive, TRPC4 potent inactive and TRPC6 inh inactive.
`CCOC(=O)c1c(C)cc(C)n2c1nc1ccccc12` gave TRPC6 activator inactive, TRPC4 agonist inactive, TRPC4 inh inactive, TRPC4 potent inactive, TRPC6 inh -8.1*, TRPC4 sel inh 2 inactive, TRPC4 spec -21%*, HEK293 MPD ctr 2-1 inactive, HEK293 MPD ctr-1 -250%*, TRPC6 block conf inactive and TRPC6 act conf inactive.
Screening CCOC(=O)c1sc(NC(=O)c2cc(-c3ccc(C)cc3)nc3ccccc23)c(C#N)c1C returned TRPC6 activator inactive, TRPC4 agonist inactive, TRPC4 inh inactive, TRPC4 potent inactive and TRPC6 inh inactive.
NC(=O)NC(=O)C(Nc1ccc2c(c1)CCC2)c1ccccc1 (centres undefined) was read as TRPC6 activator inactive, TRPC4 agonist inactive, TRPC4 inh inactive, TRPC4 potent inactive, TRPC6 inh -7.2*, TRPC4 sel inh 2 inactive, TRPC4 spec inactive, HEK293 MPD ctr 2-1 inactive, HEK293 MPD ctr-1 inactive, TRPC6 block conf inactive and TRPC6 act conf inactive.
`CCN(CC)CCCNC(=O)c1cc(-c2ccc(Cl)c(Cl)c2)on1` gave TRPC6 activator inactive, TRPC4 agonist inactive, TRPC4 inh inactive, TRPC4 potent inactive, TRPC6 inh -6.4*, HEK293 MPD ctr-2 149%*, HEK293 MPD ctr 2-2 inactive, TRPC4/MOR mod 26%*, TRPC4 ctr inh 2 54%* and TRPC6 block conf inactive.
`O=C(NCCCN1CCOCC1)C(=O)N/N=C/c1ccc2c(c1)OCO2` gave TRPC6 activator inactive, TRPC4 agonist inactive, TRPC4 inh inactive, TRPC4 potent inactive, TRPC6 inh -8.3*, TRPC4 sel inh 2 inactive, TRPC4 spec inactive, HEK293 MPD ctr 2-1 inactive, HEK293 MPD ctr-1 inactive, TRPC6 block conf inactive and TRPC6 act conf inactive.
Screening O=C(c1cccn2c(=O)c3cc(Cl)ccc3nc12)N1CCN(Cc2ccc3c(c2)OCO3)CC1 returned TRPC6 activator inactive, TRPC4 agonist inactive, TRPC4 inh inactive, TRPC4 potent inactive, TRPC6 inh -7.5*, TRPC4 sel inh 2 inactive, TRPC4 spec inactive, HEK293 MPD ctr 2-1 inactive, HEK293 MPD ctr-1 inactive, TRPC6 block conf inactive and TRPC6 act conf inactive.
`CCOC(=O)C1CCCN(CCC(C)c2ccccc2)C1` (centres undefined) gave TRPC6 activator inactive, TRPC4 agonist inactive, TRPC4 inh inactive, TRPC4 potent inactive and TRPC6 inh inactive.

Screens (PubChem)
